Reference: paper PMC5723699 (Pharmacology Research & Perspectives, 2017)
Converted amounts (≈) assume the structure as drawn.

What was measured:
[1] = Part A single ascending dose blood pharmacokinetics; type: in vivo, human
[2] = Part B repeat-dose; type: in vivo, human; conditions: for AUC: male, human, in vivo, po, AUC0‐tau, plasma, oral, geometric mean (% CV)
[3] = biological target: T1, RIPK1 (Homo sapiens, UniProt Q13546); assay: RIPK1 target engagement; type: in vivo; conditions: Part A
T1 sequence (Q13546 1-671): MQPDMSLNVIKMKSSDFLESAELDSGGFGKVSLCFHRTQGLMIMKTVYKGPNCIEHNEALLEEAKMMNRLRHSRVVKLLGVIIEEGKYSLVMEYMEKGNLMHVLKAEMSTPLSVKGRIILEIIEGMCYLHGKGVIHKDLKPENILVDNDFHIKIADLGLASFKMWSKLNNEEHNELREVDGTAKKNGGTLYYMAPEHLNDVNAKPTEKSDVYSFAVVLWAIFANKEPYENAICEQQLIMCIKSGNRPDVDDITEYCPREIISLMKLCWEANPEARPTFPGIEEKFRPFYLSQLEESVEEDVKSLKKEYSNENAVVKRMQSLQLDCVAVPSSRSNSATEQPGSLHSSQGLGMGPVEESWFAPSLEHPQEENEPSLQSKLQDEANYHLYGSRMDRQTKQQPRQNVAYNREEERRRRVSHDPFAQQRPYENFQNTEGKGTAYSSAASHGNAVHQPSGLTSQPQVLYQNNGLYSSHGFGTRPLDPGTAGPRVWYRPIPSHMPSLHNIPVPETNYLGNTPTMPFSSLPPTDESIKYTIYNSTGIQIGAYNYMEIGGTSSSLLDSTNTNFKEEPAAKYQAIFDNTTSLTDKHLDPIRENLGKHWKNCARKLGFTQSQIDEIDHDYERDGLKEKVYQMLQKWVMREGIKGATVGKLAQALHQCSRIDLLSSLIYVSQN

[4] = tested on: MIP‐1α; assay: Ex vivo whole blood challenge assay; type: cell-based, human
[5] = Analysis of metabolism in blood, plasma, urine and bile; type: in vivo, human
Summary of the method: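 Oral dosing in healthy volunteers. Urine collected at various time points. Bile sampled by Entero-Test in one Part B cohort on Days −1 and 7, about 2 h after the morning dose. Blood/water, plasma, urine and bile analysed for relative levels of parent drug and metabolites.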

[6] = tested on: CYP3A4; assay: Plasma 4β-hydroxycholesterol-to-cholesterol ratio as marker of CYP3A4 induction; conditions: following 14 days of dosing
[7] = Safety and tolerability; conditions: for Subjects with drug‐related AEs / Application‐site erythema / Catheter‐site erythema / Contact dermatitis / Headache / Nasopharyngitis / Rash / Subjects with any AE: Part B; for Application‐site erythema / Catheter‐site erythema / Contact dermatitis / Headache / Nasopharyngitis / Rash / Subjects with any AE: 14 days (n = 9)

## CN1C(=O)[C@@H](NC(=O)c2nnc(Cc3ccccc3)[nH]2)COc2ccccc21 [GSK2982772]
[1]; blood, single dose 10 mg capsule, fasted
  Time to C max: 1.5 h
[1]; blood, single dose 0.1, 0.5 and 2.5 mg in solution, fasted
  Median time to C max: ≤ 1 h
[1]; blood, single dose 120 mg capsule, fasted
  Time to C max: 2.5 h
[1]; dose range 0.1‐120 mg
  Dose linearity of kinetics: approximately linear kinetics
[1]; male, human, whole blood, oral
  half-life: ~6 h
[2]; 20 mg, 20 mg QD, Day 1
  AUC: 1160 ng·h/mL
[2]; 20 mg, 20 mg QD, Day 14
  AUC: 1140 ng·h/mL
[2]; 60 mg, 60 mg BID, Day 1
  AUC: 4330 ng·h/mL
[2]; 60 mg, 60 mg BID, Day 14
  AUC: 3100 ng·h/mL
[2]; 60 mg, 60 mg QD, Day 14
  AUC: 2590 ng·h/mL
[2]; 120 mg, 120 mg BID, Day 1
  AUC: 7050 ng·h/mL
[2]; 120 mg, 120 mg BID, Day 14
  AUC: 6990 ng·h/mL
[2]; repeat dosing
  Attainment of steady state (trough plasma predose concentration Days 2 to 14): reached a plateau by Day 2
[3]; 1.5 hours postdose, single doses of 10 mg and above
  Percent TE: > 90%
[3]; 8 hours postdose, single doses of 40 mg and above
  Percent TE (>90% level): sustained
[3]; 48 hours postdose, all dose groups
  Percent TE: negligible
[4]; Homo sapiens, read-out: Concentration needed to elicit a half‐maximal response in all assays, all assays (MIP‐1α, MIP‐1β, TE)
  IC50: ~1.4 ng/mL (≈ 3.71 nM)
[4]; Part B Day 14, 60 mg and 120 mg BID, out to 24 hours posttreatment
  Inhibition (mean of MIP‐1α and MIP‐1β): maximal inhibition
[4]; Part B Day 14, 1.5 hours and 8 hours postdose, all treatment groups
  Inhibition (mean of MIP‐1α and MIP‐1β): maximal inhibition
[5]; in vivo
  Unchanged drug in urine: trace levels
[5]; single and repeat oral dosing, together with N‐glucuronide metabolite
  Unchanged drug in blood and plasma extracts: major circulating drug‐related components
[6]
  CYP3A4 induction: no evidence of CYP3A4 induction
[7]; Part A, reported in 2 subjects, all of mild intensity
  Drug‐related AEs (total number): 3
[7]; 20 mg QD group
  Subjects with drug‐related AEs: 3 subjects
[7]; 20 mg QD
  Application‐site erythema: 0 n (%)
  Catheter‐site erythema: 0 n (%)
  Contact dermatitis: 1 (11) n (%)
  Headache: 4 (44) n (%)
  Nasopharyngitis: 0 n (%)
  Rash: 0 n (%)
  Subjects with any AE: 7 (78) n (%)
[7]; 60 mg BID group
  Subjects with drug‐related AEs: 4 subjects
[7]; 60 mg BID
  Application‐site erythema: 0 n (%)
  Catheter‐site erythema: 2 (22) n (%)
  Contact dermatitis: 5 (56) n (%)
  Headache: 3 (33) n (%)
  Nasopharyngitis: 1 (11) n (%)
  Rash: 1 (11) n (%)
  Subjects with any AE: 9 (100) n (%)
[7]; 60 mg QD
  Application‐site erythema: 0 n (%)
  Catheter‐site erythema: 1 (11) n (%)
  Contact dermatitis: 3 (33) n (%)
  Headache: 0 n (%)
  Nasopharyngitis: 0 n (%)
  Rash: 3 (33) n (%)
  Subjects with any AE: 6 (67) n (%)
[7]; 120 mg BID
  Application‐site erythema: 2 (22) n (%)
  Catheter‐site erythema: 0 n (%)
  Contact dermatitis: 0 n (%)
  Headache: 1 (11) n (%)
  Nasopharyngitis: 3 (33) n (%)
  Rash: 0 n (%)
  Subjects with any AE: 6 (67) n (%)
[7]; any part of the study
  AEs involving clinical laboratory or electrocardiogram abnormalities: no AEs involving clinical laboratory abnormalities or electrocardiogram abnormalities were reported
  Serious AEs, suicidality or deaths: No serious AEs, suicidality or deaths were reported
[7]; single and repeat doses, healthy adult male volunteers
  Overall safety and tolerability: generally safe and well tolerated
[7]; whole study
  Vital signs, physical, neurological examinations, respiratory assessments: no clinically significant abnormal findings
